Assays:
Type in all cases: functional
[1] = system: NCI-H23; test: Antitumor activity against human NCI-H23 cells after 48 hrs by SRB assay; settings: NCI-H23, 48 h
How it was run: (§1)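 NCI60 panel in RPMI 1640 with 5% FBS and 2 mM L-glutamine. Cells were plated at 5000–40,000/well by doubling time, held 24 h, then time-zero plates were TCA-fixed. Five concentrations (10-fold or half-log dilutions of DMSO stocks) were applied for 48 h at 37 °C, 5% CO2. Cells were fixed with cold TCA (10% final adherent, 16% suspension) and stained with 0.4% SRB. Bound dye was dissolved in 10 mM Tris and read at 515 nm. GI50, TGI and LC50 were calculated per line.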

[2] = system: LOX IMVI; test: Cytotoxicity against human LOXIMVI cells assessed as cellular growth at 10 uM after 48 hrs by SRB assay
How it was run: (§2)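 NCI60 single-dose screen of cells in RPMI 1640 with 5% FBS and 2 mM L-glutamine, preincubated 24 h at 37 °C, 5% CO₂. Cells were then exposed 48 h to compound added from DMSO stock. TCA-fixed, stained with 0.4% SRB in 1% acetic acid, dye solubilised in 10 mM Tris base and read at 515 nm. Growth is given as percent of untreated control.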

[3] = system: OVCAR-4; test: Cytotoxicity against human OVCAR4 cells assessed as cellular growth at 10 uM after 48 hrs by SRB assay
How it was run: (§3)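 NCI-60 panel lines grown in RPMI 1640 with 5% FBS and 2 mM L-glutamine. Plated at 5000–40,000 cells/well and preincubated 24 h at 37 °C, 5% CO₂, with time-zero plates fixed in TCA. Compounds, dissolved in DMSO and diluted in medium, were applied for 48 h. Cells were TCA-fixed (10% final for adherent, 16% for suspension) and stained with 0.4% SRB in 1% acetic acid. Dye was solubilised in 10 mM Tris base and read at 515 nm; growth was expressed as a percentage of untreated control.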

[4] = system: KM12; test: Cytotoxicity against human KM12 cells assessed as cellular growth at 10 uM after 48 hrs by SRB assay; how it was run: as §2
[5] = system: HOP-62; test: Cytotoxicity against human HOP62 cells assessed as cellular growth at 10 uM after 48 hrs by SRB assay; how it was run: as §2
[6] = system: ACHN; test: Cytotoxicity against human ACHN cells assessed as cellular growth at 10 uM after 48 hrs by SRB assay; how it was run: as §2
[7] = system: UO-31; test: Cytotoxicity against human UO31 cells assessed as cellular growth at 10 uM after 48 hrs by SRB assay; how it was run: as §3
[8] = system: NCI-H23; test: Cytotoxicity against human NCI-H23 cells assessed as cellular growth at 10 uM after 48 hrs by SRB assay; how it was run: as §3
[9] = system: UO-31; test: Antitumor activity against human UO31 cells after 48 hrs by SRB assay; settings: UO-31, 48 h
How it was run: (§4)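 NCI60 panel cells grown in RPMI 1640 with 5% FBS and 2 mM L-glutamine, plated at 5000–40,000 cells/well and preincubated 24 h at 37 °C, 5% CO₂. Compound was added from DMSO at five concentrations, 10-fold or 1/2 log dilutions, then incubated 48 h.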

[10] = system: OVCAR-8; test: Cytotoxicity against human OVCAR8 cells assessed as cellular growth at 10 uM after 48 hrs by SRB assay; how it was run: as §3
[11] = system: OVCAR-5; test: Antitumor activity against human OVCAR5 cells after 48 hrs by SRB assay; settings: OVCAR-5, 48 h; how it was run: as §1
[12] = system: MDA-MB-468; test: Cytotoxicity against human MDA-MB-468 cells assessed as cellular growth at 10 uM after 48 hrs by SRB assay; how it was run: as §3
[13] = system: PC-3; test: Cytotoxicity against human PC3 cells assessed as cellular growth at 10 uM after 48 hrs by SRB assay; how it was run: as §3
[14] = system: OVCAR-3; test: Antitumor activity against human OVCAR3 cells after 48 hrs by SRB assay; settings: OVCAR-3, 48 h; how it was run: as §1
[15] = system: IGROV-1; test: Antitumor activity against human IGROV1 cells after 48 hrs by SRB assay; settings: IGROV-1, 48 h; how it was run: as §1
[16] = system: CAKI-1; test: Cytotoxicity against human Caki1 cells assessed as cellular growth at 10 uM after 48 hrs by SRB assay; how it was run: as §2
[17] = system: NCI/ADR-RES; test: Antitumor activity against human NCI/ADR-RES cells after 48 hrs by SRB assay; how it was run: as §1
[18] = system: SR; test: Cytotoxicity against human SR cells assessed as cellular growth at 10 uM after 48 hrs by SRB assay; how it was run: as §3
[19] = system: CCRF-CEM; test: Antitumor activity against human CCRF-CEM cells after 48 hrs by SRB assay; how it was run: as §1
[20] = system: CCRF-CEM; test: Cytotoxicity against human CCRF-CEM cells assessed as cellular growth at 10 uM after 48 hrs by SRB assay; how it was run: as §2
[21] = system: MOLT-4; test: Antitumor activity against human MOLT4 cells after 48 hrs by SRB assay; settings: MOLT-4, 48 h; how it was run: as §1
[22] = system: SK-MEL-5; test: Cytotoxicity against human SK-MEL-5 cells assessed as cellular growth at 10 uM after 48 hrs by SRB assay; how it was run: as §3
[23] = system: DU-145; test: Cytotoxicity against human DU145 cells assessed as cellular growth at 10 uM after 48 hrs by SRB assay; how it was run: as §2
[24] = system: SR; test: Antitumor activity against human SR cells after 48 hrs by SRB assay; how it was run: as §4
[25] = system: A549; test: Cytotoxicity against human A549 cells assessed as cellular growth at 10 uM after 48 hrs by SRB assay; how it was run: as §2
[26] = system: SK-MEL-28; test: Antitumor activity against human SK-MEL-28 cells after 48 hrs by SRB assay; settings: SK-MEL-28, 48 h; how it was run: as §4
[27] = read-out: LC50 (the source's name)
[28] = read-out: pLC50 (the source's name) (converted)

SMILES: COc1ccc(/C(=C2\O[C@@H]([C@H]3COC(C)(C)O3)[C@H]3OC(C)(C)O[C@@H]23)c2cc(OC)c(OC)c(OC)c2)cc1O
- GI50 ([1]; read-out: GI50): 21.8 µM
- CC50 [1, 27]: > 100 µM
- TGI ([1]; read-out: TGI): 74.9 µM
- GI50 ([1]; read-out: pGI50 (converted)): 20.9 µM
- CC50 [1, 28]: > 100 µM
- TGI ([1]; read-out: pTGI (converted)): 74.1 µM
- Activity [2]: 47.56%
- Activity [3]: 105.57%
- Activity [4]: 5.71%
- Activity [5]: 91.26%
- Activity [6]: 49.46%
- Activity [7]: 123.08%
- Activity [8]: 81.18%
- GI50 ([9]; read-out: GI50): 21.7 µM
- CC50 [9, 27]: > 100 µM
- TGI ([9]; read-out: TGI): 70.4 µM
- GI50 ([9]; read-out: pGI50 (converted)): 21.9 µM
- CC50 [9, 28]: > 100 µM
- TGI ([9]; read-out: pTGI (converted)): 70.8 µM
- Activity [10]: 96.09%
- GI50 ([11]; read-out: GI50): 59.6 µM
- CC50 [11, 27]: > 100 µM
- TGI ([11]; read-out: TGI): > 100 µM
- GI50 ([11]; read-out: pGI50 (converted)): 60.3 µM
- CC50 [11, 28]: > 100 µM
- TGI ([11]; read-out: pTGI (converted)): > 100 µM
- Activity [12]: 112.6%
- Activity [13]: 29.4%
- GI50 [14]: 2.39 µM
- TGI [14]: 5.67 µM
- CC50 [14, 27]: 21.7 µM
- GI50 ([15]; read-out: GI50): 45.1 µM
- CC50 [15, 27]: > 100 µM
- TGI ([15]; read-out: TGI): > 100 µM
- GI50 ([15]; read-out: pGI50 (converted)): 44.7 µM
- CC50 [15, 28]: > 100 µM
- TGI ([15]; read-out: pTGI): > 100 µM
- Activity [16]: 110.64%
- GI50 [17]: 4.26 µM
- LC50 [17]: > 100 µM
- TGI [17]: 22.3 µM
- Activity [18]: -13.6%
- GI50 ([19]; read-out: GI50): 5.45 µM
- CC50 [19, 27]: > 100 µM
- TGI ([19]; read-out: TGI): > 100 µM
- GI50 ([19]; read-out: pGI50 (converted)): 5.5 µM
- CC50 [19, 28]: > 100 µM
- TGI ([19]; read-out: pTGI): > 100 µM
- Activity [20]: 60.8%
- LC50 (concentration killing 50% of cells) [21]: > 100 µM
- GI50 ([21]; read-out: GI50): 24.2 µM
- TGI ([21]; read-out: TGI): > 100 µM
- GI50 ([21]; read-out: pGI50 (converted)): 24 µM
- CC50 [21, 28]: > 100 µM
- TGI ([21]; read-out: pTGI): > 100 µM
- Activity [22]: 61.79%
- Activity [23]: 45.59%
- GI50 ([24]; read-out: GI50): 6.1 µM
- CC50 [24, 27]: > 100 µM
- TGI ([24]; read-out: TGI): > 100 µM
- GI50 ([24]; read-out: pGI50 (converted)): 6.17 µM
- CC50 [24, 28]: > 100 µM
- TGI ([24]; read-out: pTGI): > 100 µM
- Activity [25]: 80.05%
- LC50 (50% lethal concentration) [26]: > 100 µM
- GI50 ([26]; read-out: GI50): 10.6 µM
- TGI ([26]; read-out: TGI): > 100 µM
- GI50 ([26]; read-out: pGI50 (converted)): 10.5 µM
- CC50 [26, 28]: > 100 µM
- TGI ([26]; read-out: pTGI): > 100 µM

Reference: ChEMBL document CHEMBL1828575, “Design, synthesis and antiproliferative activities of biarylolefins based on polyhydroxylated and carbohydrate scaffolds” (Eur J Med Chem, 2011)
